Measured values: ChEMBL document CHEMBL2384943, “New Peptide-based antimicrobials for tackling drug resistance in bacteria: single-cell fluorescence imaging” (ACS Med Chem Lett, 2013)
Converted amounts (≈) assume the structure as drawn. *1 amine or outer side, *2 acyl side, *3 side chain or, on linkers, in order; H or OH if unused. Where a SMILES comes first, the peptide text is derived from it. The star is where a group is joined. X1 = c1ccc(CN(Cc2ccccc2)Cc2cccc(N*)c2)cc1; X2 = c1ccc(CN(Cc2ccccn2)Cc2cccc(N*)n2)nc1; Glutaryl = O=C(CCCC(=O)[*:2])[*:1]; OBn = c1ccc(CO*)cc1

Columns and labels:
Klebsiella aerogenes [1] = assay: Drug uptake in multidrug-resistant Enterobacter aerogenes EA289 overexpressing AcrAB-tolC at 123 uM after 15 to 60 mins by DUV microspectrofluorimetric analysis; type: ADME, organism-based; conditions: in vivo
Escherichia coli [2] = assay: Antibacterial activity against acrAB-deficient Escherichia coli AG100A assessed as growth inhibition after 18 hrs by two-fold serial dilution method; type: functional
In short: (§1)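 Strains were routinely grown at 37 °C in LB broth or on LB agar, with kanamycin 50 μg·mL–1 added for AG100A and EA298 (EA298 is the tolC derivative of clinical MDR isolate EA289). MICs were read in Mueller Hinton broth with 2-fold serial dilutions, using an inoculum of 2 × 10^5 cfu per 200 μL, scored after 18 h at 37 °C. Ciprofloxacin and fleroxacin served as reference antibiotics.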

Klebsiella aerogenes [3] = assay: Antibacterial activity against multidrug-resistant Enterobacter aerogenes EA289 overexpressing AcrAB-tolC assessed as growth inhibition after 18 hrs by two-fold serial dilution method; type: functional; conditions: EA289, 18 h
In short: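 Inoculum 2 × 10^5 cfu in Mueller Hinton broth with 2-fold serial compound dilutions. MIC was scored after 18 h at 37 °C. Ciprofloxacin and fleroxacin served as internal reference antibiotics. Strains were routinely grown at 37 °C in LB.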

Escherichia coli [4] = assay: Antibacterial activity against wild type Escherichia coli AG100 assessed as growth inhibition after 18 hrs by two-fold serial dilution method; type: functional; conditions: AG100, 18 h; in short: as §1
Klebsiella aerogenes [5] = assay: Antibacterial activity against tolC-deficient Enterobacter aerogenes EA298 assessed as growth inhibition after 18 hrs by two-fold serial dilution method; type: functional; conditions: EA298, 18 h; in short: as §1

**Q.** Which Drug uptake (Klebsiella aerogenes [1]) does the source give for `CN(C)c1cccc2c(S(=O)(=O)NCCCC[C@@H](NC(=O)CCCC(=O)Nc3cccc(CN(Cc4ccccc4)Cc4ccccc4)c3)C(=O)N[C@@H](CCCNC(=N)N)C(=O)N[C@@H](Cc3c[nH]c4ccccc34)C(=O)N[C@@H](CCCNC(=N)N)C(=O)N[C@@H](Cc3c[nH]c4ccccc34)C(=O)OCc3ccccc3)cccc12` here?
**A.** Active

**Q.** How did the MIC (Escherichia coli [2]) turn out when `CC(=O)N[C@@H](CCCNC(=N)N)C(=O)N[C@@H](Cc1c[nH]c2ccccc12)C(=O)N[C@@H](CCCNC(=N)N)C(=O)N[C@@H](Cc1c[nH]c2ccccc12)C(=O)OCc1ccccc1` (Ac-RWRW-OBn) was run?
**A.** 16 µM (≈ 13.4 µg/mL)

**Q.** And the MIC (Klebsiella aerogenes [3])?
**A.** > 128 µM

**Q.** And the MIC (Escherichia coli [4])?
**A.** 64 µM (≈ 53.4 µg/mL)

**Q.** What about the MIC (Klebsiella aerogenes [5]) of the same compound?
**A.** 64 µM (≈ 53.4 µg/mL)

**Q.** What does the source list for `N=C(N)NCCC[C@H](NC(=O)CCCC(=O)Nc1cccc(CN(Cc2ccccc2)Cc2ccccc2)c1)C(=O)N[C@@H](Cc1c[nH]c2ccccc12)C(=O)N[C@@H](CCCNC(=N)N)C(=O)N[C@@H](Cc1c[nH]c2ccccc12)C(=O)OCc1ccccc1` ({X1-Glutaryl}-RWRW-OBn)?
**A.** MIC (Escherichia coli [2]): 64 µM (≈ 76.3 µg/mL); MIC (Klebsiella aerogenes [3]): 64 µM (≈ 76.3 µg/mL); MIC (Escherichia coli [4]): 64 µM (≈ 76.3 µg/mL); MIC (Klebsiella aerogenes [5]): 64 µM (≈ 76.3 µg/mL)

**Q.** Which results are given for `N=C(N)NCCC[C@H](NC(=O)CCCC(=O)Nc1cccc(CN(Cc2ccccn2)Cc2ccccn2)n1)C(=O)N[C@@H](Cc1c[nH]c2ccccc12)C(=O)N[C@@H](CCCNC(=N)N)C(=O)N[C@@H](Cc1c[nH]c2ccccc12)C(=O)OCc1ccccc1` ({X2-Glutaryl}-RWRW-OBn)?
**A.** MIC (Escherichia coli [2]): 8 µM (≈ 9.56 µg/mL); MIC (Klebsiella aerogenes [3]): 16 µM (≈ 19.1 µg/mL); MIC (Escherichia coli [4]): 32 µM (≈ 38.2 µg/mL); MIC (Klebsiella aerogenes [5]): 8 µM (≈ 9.56 µg/mL)

**Q.** What does the source list for `N=C(N)NCCC[C@H](NC(=O)CCCC(=O)Nc1cccc(CN(Cc2ccccn2)Cc2ccccn2)n1)C(=O)N[C@@H](Cc1c[nH]c2ccccc12)C(=O)N[C@@H](CCCNC(=N)N)C(=O)N[C@@H](Cc1c[nH]c2ccccc12)C(=O)N[C@@H](CCCNC(=N)N)C(=O)N[C@@H](Cc1c[nH]c2ccccc12)C(=O)OCc1ccccc1` ({X2-Glutaryl}-RWRWRW-OBn)?
**A.** MIC (Escherichia coli [2]): 8 µM (≈ 12.3 µg/mL); MIC (Klebsiella aerogenes [3]): 16 µM (≈ 24.6 µg/mL); MIC (Escherichia coli [4]): 8 µM (≈ 12.3 µg/mL); MIC (Klebsiella aerogenes [5]): 8 µM (≈ 12.3 µg/mL)

**Q.** With `N=C(N)NCCC[C@H](NC(=O)[C@H](Cc1c[nH]c2ccccc12)NC(=O)CCCC(=O)Nc1cccc(CN(Cc2ccccn2)Cc2ccccn2)n1)C(=O)N[C@@H](Cc1c[nH]c2ccccc12)C(=O)N[C@@H](CCCNC(=N)N)C(=O)OCc1ccccc1` ({X2-Glutaryl}-WRWR-OBn) as the compound, how does the MIC (Escherichia coli [2]) read?
**A.** 8 µM (≈ 9.56 µg/mL)

**Q.** What about the MIC (Klebsiella aerogenes [3]) of the same compound?
**A.** 8 µM (≈ 9.56 µg/mL)

**Q.** What about the MIC (Escherichia coli [4]) of the same compound?
**A.** 16 µM (≈ 19.1 µg/mL)

**Q.** What about the MIC (Klebsiella aerogenes [5]) of the same compound?
**A.** 4 µM (≈ 4.78 µg/mL)

**Q.** For `N=C(N)NCCC[C@H](NC(=O)[C@H](Cc1c[nH]c2ccccc12)NC(=O)CCCC(=O)Nc1cccc(CN(Cc2ccccn2)Cc2ccccn2)n1)C(=O)N[C@@H](Cc1c[nH]c2ccccc12)C(=O)N[C@@H](CCCNC(=N)N)C(=O)N[C@@H](Cc1c[nH]c2ccccc12)C(=O)N[C@@H](CCCNC(=N)N)C(=O)OCc1ccccc1` ({X2-Glutaryl}-WRWRWR-OBn), which MIC (Escherichia coli [2]) is on record?
**A.** 8 µM (≈ 12.3 µg/mL)

**Q.** And the MIC (Klebsiella aerogenes [3])?
**A.** 16 µM (≈ 24.6 µg/mL)

**Q.** What about the MIC (Escherichia coli [4]) of the same compound?
**A.** 8 µM (≈ 12.3 µg/mL)

**Q.** What about the MIC (Klebsiella aerogenes [5]) of the same compound?
**A.** 8 µM (≈ 12.3 µg/mL)

**Q.** What does the source list for `CCCCC[C@H](CC(=O)NO)C(=O)N[C@H](C(=O)N1CCC[C@H]1CO)C(C)C` [ACTINONIN]?
**A.** MIC (Escherichia coli [2]): 2 µM (≈ 0.771 µg/mL); MIC (Klebsiella aerogenes [3]): > 128 µM; MIC (Escherichia coli [4]): > 128 µM; MIC (Klebsiella aerogenes [5]): 32 µM (≈ 12.3 µg/mL)

**Q.** Which results are given for `O=C(O)c1cn(C2CC2)c2cc(N3CCNCC3)c(F)cc2c1=O` [CIPROFLOXACIN]?
**A.** MIC (Escherichia coli [2]): 0.03 µM (≈ 0.00994 µg/mL); MIC (Klebsiella aerogenes [3]): 64 µM (≈ 21.2 µg/mL); MIC (Escherichia coli [4]): 0.125 µM (≈ 0.0414 µg/mL); MIC (Klebsiella aerogenes [5]): 8 µM (≈ 2.65 µg/mL)

**Q.** What does the source list for `CN1CCN(c2c(F)cc3c(=O)c(C(=O)O)cn(CCF)c3c2F)CC1` [FLEROXACIN]?
**A.** MIC (Escherichia coli [2]): 0.125 µM (≈ 0.0462 µg/mL); MIC (Klebsiella aerogenes [3]): > 128 µM; MIC (Escherichia coli [4]): 0.5 µM (≈ 0.185 µg/mL); MIC (Klebsiella aerogenes [5]): 16 µM (≈ 5.91 µg/mL)
